Compound activity from PubChem BioAssay.
CHO parental Ca – counter-screen for OX1R antagonists: effect in parental CHO cells | AID 463079 | 330,000 tested, 0.63% active | parental CHO-K1, ATP-induced calcium, Fluo-8 fluorescence | inhibition, % at 5.6 µM;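 active = inhibition above that plate's mean sample inhibition plus 3 SD, cut at about 26% in these data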;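 note: 0% = ATP-challenged DMSO wells and 100% = DMSO wells without ATP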
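Test system: parental CHO cells; detection: calcium-sensitive Fluo-8 fluorescence; evaluation: percent inhibition of calcium signal; also added: ATP as calcium-mobilizing challenge; repeats: one well per compound; control set: ATP-challenged DMSO wells low, unchallenged DMSO wells high; compound: single nominal dose of 5.6 µM per compound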
OX1R antag-1 – blocks the human orexin 1 receptor; O43613; 330,000 tested, 1.8% active; AID 485270; OX1R-expressing cells, FRET antagonist read-out; inhibition, % at 6.6 µM; in the data active = inhibition mostly above about 38%, no sharp cut-off; inactive = mostly below about 40%;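 note: 0% = agonist challenge alone and 100% = reference antagonist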
Target sequence (O43613 whole entry, looked up): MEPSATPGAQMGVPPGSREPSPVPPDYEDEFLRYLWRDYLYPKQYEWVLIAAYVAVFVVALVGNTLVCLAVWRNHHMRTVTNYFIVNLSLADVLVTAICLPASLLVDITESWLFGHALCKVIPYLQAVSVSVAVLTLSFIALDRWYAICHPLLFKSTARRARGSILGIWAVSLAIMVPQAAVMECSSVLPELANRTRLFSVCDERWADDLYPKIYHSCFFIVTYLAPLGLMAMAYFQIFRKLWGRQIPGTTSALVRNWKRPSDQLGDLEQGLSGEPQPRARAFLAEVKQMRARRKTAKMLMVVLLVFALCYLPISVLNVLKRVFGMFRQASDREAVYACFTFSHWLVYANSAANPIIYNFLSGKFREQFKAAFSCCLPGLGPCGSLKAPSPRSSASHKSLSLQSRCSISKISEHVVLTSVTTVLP
CHO-K1 Ca PAM – nonselective activator or artifact in parental CHO-K1 calcium assay | ATP EC20, Fluo-8 calcium fluorescence; 0% at ATP EC20, 100% at ATP max | activation, % at 3 µM | 360,000 tested, 0.02% active | AID 602247;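 active = activation above the run cutoff, the mean activation of all test compounds plus 3 SD, cut at about 40% in these data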;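 note: peak over basal fluorescence ratio in a 140 s read after ATP addition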
M1 ag parental – counter-screen for M1 agonists: effect in parental CHO-K1 cells; Fluo-8 calcium fluorescence; scaled to maximal ATP response, vehicle zero; activation, % at 3 µM; 360,000 tested, 0.48% active; in the data active = activation above about 15%;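 note: untransfected CHO-K1 host cells lacking M1 receptor as counterscreen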
CHO-K1 Ca antag – nonselective inhibitor or artifact in parental CHO-K1 cells; 360,000 tested, 0.6% active; ATP-induced calcium, Fluo-8 fluorescence; AID 602250; inhibition, % at 3 µM;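 active = inhibition above a per-plate cutoff, the plate's mean sample inhibition plus 3 SD, cut at about 24% in these data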;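 note: 0% = DMSO plus EC80 ATP and 100% = DMSO alone without ATP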
OX1R antag-2 – blocks the human orexin 1 receptor; 330,000 tested, 0.43% active; CHO/OX1R cells, Fluo-8 calcium fluorescence, orexin A; O43613; inhibition, % at 5 µM;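 active = inhibition above its plate's threshold, mean inhibition of all tested compounds on the plate plus 3 SD, cut at about 37% in these data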;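 note: 0% = orexin A challenge wells and 100% = SB-334867-A antagonist wells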
An asterisk follows results filed as active. Most compounds without a hit are left out; they make up all but 2.9% or so of the library.

CCOC(=O)N1CCC(NC(=O)C2CCCN(Cc3nc(-c4ccc(CC)cc4)oc3C)C2)CC1 (stereo not drawn) was read as CHO parental Ca -17.7, OX1R antag-1 16.1, CHO-K1 Ca PAM 0.5, M1 ag parental 6.6, CHO-K1 Ca antag 23.7* and OX1R antag-2 -17.1.
CCCOc1ccc(C(=O)NNC(=S)NC(=O)c2ccco2)cc1 was read as CHO parental Ca 70.0*, OX1R antag-1 19.2, CHO-K1 Ca PAM -28.0, M1 ag parental 60.1*, CHO-K1 Ca antag 21.2 and OX1R antag-2 86.3*.
`CCNc1nc(NCC)nc(N/N=C/c2ccc([N+](=O)[O-])o2)n1` gave CHO parental Ca -6.1, OX1R antag-1 53.8*, CHO-K1 Ca PAM 8.2, M1 ag parental 0.5, CHO-K1 Ca antag -7.3 and OX1R antag-2 15.7.
For CCn1c2ccccc2c2nnc(SCC(N)=O)nc21 the results were CHO parental Ca -3.7, OX1R antag-1 45.2, CHO-K1 Ca PAM 20.5, M1 ag parental 7.3, CHO-K1 Ca antag -4.4 and OX1R antag-2 -13.3.
Screening COc1ccc(C(CNC(=O)CCC(=O)c2ccc(C)s2)N2CCOCC2)cc1 (stereo not drawn) returned CHO parental Ca -23.7, OX1R antag-1 3.4, CHO-K1 Ca PAM -4.7, M1 ag parental -0.4, CHO-K1 Ca antag -9.4 and OX1R antag-2 -22.2.
For CCc1nnc2n1N=C(c1ccc(OC)cc1)CS2 the results were CHO parental Ca -20.9, OX1R antag-1 12.2, CHO-K1 Ca PAM 12.5, M1 ag parental 8.6, CHO-K1 Ca antag -5.5 and OX1R antag-2 -12.2.
For COc1cc(C(=O)Nc2nnc(CC(=O)NCc3ccccc3)s2)cc(OC)c1OC the results were CHO parental Ca 4.6, OX1R antag-1 14.5, CHO-K1 Ca PAM 8.8, M1 ag parental 0.0, CHO-K1 Ca antag -4.0 and OX1R antag-2 -11.0.
Screening Cc1nc(NC(=O)CSc2nnc(C3CC3)n2C)sc1C returned CHO parental Ca -4.5, OX1R antag-1 5.8, CHO-K1 Ca PAM 10.9, M1 ag parental 0.7, CHO-K1 Ca antag -18.5 and OX1R antag-2 3.0.
`COc1ccc2nc(Nc3ccccc3OC)sc2c1` gave CHO parental Ca -11.9, OX1R antag-1 14.0, CHO-K1 Ca PAM 17.0, M1 ag parental -0.5, CHO-K1 Ca antag -14.1 and OX1R antag-2 -32.1.
Screening O=C1CCCC/C1=C/Nc1ccc2c(c1)OCO2 returned CHO parental Ca -2.7, OX1R antag-1 6.7, CHO-K1 Ca PAM -6.5, M1 ag parental -0.2, CHO-K1 Ca antag 28.8* and OX1R antag-2 -6.1.
`CC1(C)Cc2c(sc(NC(=O)COc3cccc4ccccc34)c2C#N)C(C)(C)N1` gave CHO parental Ca 82.0*, OX1R antag-1 8.9, CHO-K1 Ca PAM -19.0, M1 ag parental 1.2, CHO-K1 Ca antag 7.7 and OX1R antag-2 25.5.
`O=C(CN(CCO)Cc1ccccc1)N1CCN(S(=O)(=O)c2ccccc2)CC1` gave CHO-K1 Ca PAM 5.6, M1 ag parental 0.6 and CHO-K1 Ca antag -10.3.
`O=C(Nc1cccc(S(=O)(=O)N2CCCCC2)c1)c1ccccc1NS(=O)(=O)c1ccc(F)cc1` gave CHO parental Ca -3.1, OX1R antag-1 49.6, CHO-K1 Ca PAM -2.0, M1 ag parental 10.9, CHO-K1 Ca antag 23.0 and OX1R antag-2 15.0.
O=[N+]([O-])c1ccc(S(=O)(=O)c2cccc(C(F)(F)F)c2)nc1 was read as CHO parental Ca 41.0*, OX1R antag-1 39.7, CHO-K1 Ca PAM 4.8, M1 ag parental 1.1, CHO-K1 Ca antag 10.2 and OX1R antag-2 30.8.
Screening CC1(C)CC[C@]2(C(=O)O)CC[C@]3(C)C(=CC[C@@H]4[C@@]5(C)CC[C@H](O)C(C)(C)[C@@H]5CC[C@]43C)[C@@H]2C1 returned CHO parental Ca -3.8, OX1R antag-1 10.3, CHO-K1 Ca PAM 18.4, M1 ag parental 0.2, CHO-K1 Ca antag -7.9 and OX1R antag-2 -8.3.
`O=C(C1CCC1)N1CCN(Cc2ccccc2)CC1` gave CHO parental Ca -1.8, OX1R antag-1 9.0, CHO-K1 Ca PAM 23.4, M1 ag parental 0.6, CHO-K1 Ca antag -12.6 and OX1R antag-2 -7.5.
`CC(C)Nc1oc(-c2cccc3ccccc23)nc1C#N` gave CHO parental Ca -7.9, OX1R antag-1 5.8, CHO-K1 Ca PAM -1.3, M1 ag parental 0.2, CHO-K1 Ca antag -8.0 and OX1R antag-2 -20.3.
